Source: ChEMBL document CHEMBL4325921, “Potent Triazolopyridine Myeloperoxidase Inhibitors” (ACS Med Chem Lett, 2018)
Activity calls are given as the source filed them. No cut-off for these calls is given here.

Experiments:
Myeloperoxidase [1] = biological target: T1, Myeloperoxidase (Homo sapiens, UniProt P05164); assay: Inhibition of human PMN leukocytes MPO peroxidation activity using H2O2 as substrate preincubated for 10 mins followed by H2O2 addition and measured for 15 mins by amplex red reagent based assay
T1 sequence (P05164 whole entry): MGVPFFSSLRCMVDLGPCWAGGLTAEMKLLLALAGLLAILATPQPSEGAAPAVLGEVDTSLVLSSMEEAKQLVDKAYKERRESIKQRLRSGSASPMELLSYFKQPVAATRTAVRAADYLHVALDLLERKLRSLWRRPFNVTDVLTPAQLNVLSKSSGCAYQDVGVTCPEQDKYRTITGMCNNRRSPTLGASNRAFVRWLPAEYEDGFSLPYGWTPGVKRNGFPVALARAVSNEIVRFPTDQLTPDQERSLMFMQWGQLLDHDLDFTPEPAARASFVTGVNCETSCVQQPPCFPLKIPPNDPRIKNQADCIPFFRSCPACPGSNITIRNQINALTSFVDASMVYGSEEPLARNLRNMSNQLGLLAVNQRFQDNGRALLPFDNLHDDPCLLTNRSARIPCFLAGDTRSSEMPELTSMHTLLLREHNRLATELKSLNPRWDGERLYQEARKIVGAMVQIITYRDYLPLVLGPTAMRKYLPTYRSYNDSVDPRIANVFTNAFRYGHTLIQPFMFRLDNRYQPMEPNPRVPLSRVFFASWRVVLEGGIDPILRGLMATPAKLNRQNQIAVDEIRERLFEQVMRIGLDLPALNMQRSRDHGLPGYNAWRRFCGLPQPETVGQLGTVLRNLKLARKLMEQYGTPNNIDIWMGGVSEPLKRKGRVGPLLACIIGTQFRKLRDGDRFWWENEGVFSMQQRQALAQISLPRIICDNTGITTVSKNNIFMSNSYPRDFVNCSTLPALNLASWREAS

Cytochrome P450 3A4 = Cytochrome P450 3A4 (Homo sapiens, UniProt P08684); assay: Inhibition of CYP3A4 (unknown origin); format: ADME
Sequence of Cytochrome P450 3A4 (P08684 whole entry): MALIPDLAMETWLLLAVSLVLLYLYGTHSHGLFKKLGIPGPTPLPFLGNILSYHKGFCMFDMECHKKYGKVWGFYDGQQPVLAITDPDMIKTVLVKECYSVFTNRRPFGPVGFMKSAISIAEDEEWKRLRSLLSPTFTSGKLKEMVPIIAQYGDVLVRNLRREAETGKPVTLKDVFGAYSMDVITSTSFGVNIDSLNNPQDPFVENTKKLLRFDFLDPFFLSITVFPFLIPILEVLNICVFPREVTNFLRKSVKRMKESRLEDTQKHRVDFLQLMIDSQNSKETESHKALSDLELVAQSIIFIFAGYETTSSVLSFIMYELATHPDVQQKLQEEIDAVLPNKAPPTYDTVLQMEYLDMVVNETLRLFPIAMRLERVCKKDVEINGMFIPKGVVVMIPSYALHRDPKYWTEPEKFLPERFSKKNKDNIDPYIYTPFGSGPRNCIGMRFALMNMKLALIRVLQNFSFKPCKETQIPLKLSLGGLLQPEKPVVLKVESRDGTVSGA

Myeloperoxidase [2] = biological target: T1, Myeloperoxidase; assay: Inhibition of human PMN leukocytes MPO chlorination activity using H2O2 as substrate preincubated for 10 mins followed by H2O2 addition and measured for 15 mins in presence of NaCl by aminophenyl fluorescein based assay
[3] = AUC in mouse at 3 mg/kg, po after 8 hrs; format: ADME, organism-based; set-up: dose 3 mg/kg, time < 8 hr, route oral; conditions: in vivo
Eosinophil peroxidase = biological target: T2, Eosinophil peroxidase (Homo sapiens, UniProt P11678); assay: Inhibition of human EPX bromination activity assessed as reduction in H2O2 catalyzed 3-bromo tyrosine formation from tyrosine and potassium bromide preincubated for 10 mins followed by tyrosine/potassium bromide/H2O2 addition measured after 15 mins by RP-UPLC analysis
T2 sequence (P11678 whole entry): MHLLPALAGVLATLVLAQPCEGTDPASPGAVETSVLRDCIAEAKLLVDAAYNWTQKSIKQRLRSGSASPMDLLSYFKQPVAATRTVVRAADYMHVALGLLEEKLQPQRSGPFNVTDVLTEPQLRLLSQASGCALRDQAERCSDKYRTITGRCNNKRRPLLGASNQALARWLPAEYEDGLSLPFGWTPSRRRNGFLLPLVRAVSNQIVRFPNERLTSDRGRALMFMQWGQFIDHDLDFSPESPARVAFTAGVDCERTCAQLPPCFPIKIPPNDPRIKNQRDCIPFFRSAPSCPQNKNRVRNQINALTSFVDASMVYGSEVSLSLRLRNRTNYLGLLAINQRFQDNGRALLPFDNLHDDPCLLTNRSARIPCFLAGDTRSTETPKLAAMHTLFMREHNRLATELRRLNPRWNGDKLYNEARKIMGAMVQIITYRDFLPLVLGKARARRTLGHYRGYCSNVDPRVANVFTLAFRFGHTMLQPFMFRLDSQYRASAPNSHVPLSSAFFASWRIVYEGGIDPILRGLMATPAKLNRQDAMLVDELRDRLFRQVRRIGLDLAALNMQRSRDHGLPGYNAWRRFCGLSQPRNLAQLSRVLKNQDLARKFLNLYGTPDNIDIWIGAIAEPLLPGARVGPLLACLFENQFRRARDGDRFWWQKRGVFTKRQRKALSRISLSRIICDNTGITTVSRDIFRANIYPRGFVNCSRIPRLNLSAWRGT

Thyroid peroxidase = biological target: T3, Thyroid peroxidase (Homo sapiens, UniProt P07202); assay: Inhibition of human TPO assessed as reduction in H2O2 catalyzed 3,5-iodo tyrosine formation from 3-iodotyrosine and potassium iodide preincubated for 10 mins followed by tyrosine/potassium bromide/H2O2 addition measured after 15 mins
T3 sequence (P07202 whole entry): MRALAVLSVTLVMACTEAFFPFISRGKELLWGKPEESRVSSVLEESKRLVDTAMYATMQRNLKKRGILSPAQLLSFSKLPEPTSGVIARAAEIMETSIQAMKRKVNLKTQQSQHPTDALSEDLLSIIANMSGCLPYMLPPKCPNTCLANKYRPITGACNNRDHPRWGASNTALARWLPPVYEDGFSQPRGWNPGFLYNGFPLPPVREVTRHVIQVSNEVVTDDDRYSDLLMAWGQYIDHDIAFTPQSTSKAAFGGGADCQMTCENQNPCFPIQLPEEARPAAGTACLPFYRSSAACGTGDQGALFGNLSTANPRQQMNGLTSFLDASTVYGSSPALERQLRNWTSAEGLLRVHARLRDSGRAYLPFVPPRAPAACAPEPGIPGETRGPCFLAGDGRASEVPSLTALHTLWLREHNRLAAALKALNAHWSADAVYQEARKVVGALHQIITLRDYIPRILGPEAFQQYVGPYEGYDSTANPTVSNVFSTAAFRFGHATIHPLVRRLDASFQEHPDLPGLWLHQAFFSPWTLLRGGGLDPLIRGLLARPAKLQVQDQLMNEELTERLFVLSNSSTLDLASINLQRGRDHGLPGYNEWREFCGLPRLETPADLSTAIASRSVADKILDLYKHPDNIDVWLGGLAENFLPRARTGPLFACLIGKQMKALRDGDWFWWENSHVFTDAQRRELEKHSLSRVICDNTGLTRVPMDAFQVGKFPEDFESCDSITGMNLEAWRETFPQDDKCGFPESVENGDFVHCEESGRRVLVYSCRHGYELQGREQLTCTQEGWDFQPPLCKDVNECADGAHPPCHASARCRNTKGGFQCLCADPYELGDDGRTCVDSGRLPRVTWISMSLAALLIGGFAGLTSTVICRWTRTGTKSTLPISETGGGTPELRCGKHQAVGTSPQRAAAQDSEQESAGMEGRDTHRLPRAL

Lactoperoxidase = Lactoperoxidase (Homo sapiens, UniProt P22079); assay: Inhibition of human LPO assessed as reduction in H2O2 catalyzed 3,5-iodo tyrosine formation from 3-iodotyrosine and potassium iodide preincubated for 10 mins followed by tyrosine/potassium bromide/H2O2 addition measured after 15 mins
Sequence of Lactoperoxidase (P22079 whole entry): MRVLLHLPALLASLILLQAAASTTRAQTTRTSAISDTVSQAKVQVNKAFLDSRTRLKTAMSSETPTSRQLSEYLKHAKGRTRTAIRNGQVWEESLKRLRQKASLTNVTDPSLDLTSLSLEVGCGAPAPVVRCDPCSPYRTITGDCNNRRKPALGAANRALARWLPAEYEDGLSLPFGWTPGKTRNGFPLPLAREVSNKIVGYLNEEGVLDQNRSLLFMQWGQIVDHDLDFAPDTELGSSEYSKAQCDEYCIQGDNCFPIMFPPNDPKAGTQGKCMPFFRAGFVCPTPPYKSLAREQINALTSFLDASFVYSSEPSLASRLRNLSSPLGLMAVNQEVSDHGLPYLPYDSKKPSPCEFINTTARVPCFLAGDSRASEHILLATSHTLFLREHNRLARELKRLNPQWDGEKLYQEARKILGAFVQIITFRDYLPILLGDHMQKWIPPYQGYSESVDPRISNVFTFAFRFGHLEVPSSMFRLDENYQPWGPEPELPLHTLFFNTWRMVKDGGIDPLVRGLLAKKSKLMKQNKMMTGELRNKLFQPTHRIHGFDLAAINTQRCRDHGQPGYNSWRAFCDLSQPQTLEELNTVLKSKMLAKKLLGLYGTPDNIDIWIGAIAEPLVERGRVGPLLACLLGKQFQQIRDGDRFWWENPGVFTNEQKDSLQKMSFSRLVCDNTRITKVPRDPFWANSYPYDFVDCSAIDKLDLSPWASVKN

[4] = Protein binding in human plasma; format: ADME, cell-free; conditions: read-out: PPB (converted)
[5] = Protein binding in mouse plasma; format: ADME, cell-free; conditions: read-out: PPB (converted)
[6] = Cmax in mouse at 3 mg/kg, po; format: ADME, organism-based; set-up: dose 3 mg/kg, route oral; conditions: in vivo
Mus musculus [7] = assay: In vivo inhibition of PMA-stimulated MPO in human MPO transgenic mouse model of acute inflammation assessed as reduction in hypochlorous acid production in blood administered orally 20 mins prior to PMA stimulation and measured after 2 mins by luminol chemiluminescence assay; format: functional, organism-based
How it was run: (§1)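 Mice were dosed with test compound, then given PMA 20 minutes later to stimulate MPO through neutrophil degranulation. After 2 minutes, blood samples were treated with luminol. Chemiluminescence was read as MPO-dependent hypochlorous acid production.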

Mus musculus [8] = assay: In vivo inhibition of […] in mouse model of acute inflammation at 10 to 30 mg/kg, po; format: functional, organism-based
Mus musculus [9] = assay: In vivo inhibition of PMA-stimulated MPO in human MPO transgenic mouse model of acute inflammation assessed as reduction in hypochlorous acid production in blood at 10 mg/kg, po administered 20 mins prior to PMA stimulation and measured after 2 mins by luminol chemiluminescence assay relative to control; format: functional; how it was run: as §1
Mus musculus [10] = assay: In vivo inhibition of PMA-stimulated MPO in human MPO transgenic mouse model of acute inflammation assessed as reduction in hypochlorous acid production in blood at 30 mg/kg, po administered 20 mins prior to PMA stimulation and measured after 2 mins by luminol chemiluminescence assay relative to control; format: functional; how it was run: as §1
[11] = Plasma concentration in human MPO transgenic mouse model of PMA-induced acute inflammation at 10 mg/kg, po; format: ADME, organism-based; conditions: in vivo
[12] = Plasma concentration in human MPO transgenic mouse model of PMA-induced acute inflammation at 30 mg/kg, po; format: ADME, organism-based; conditions: in vivo
[13] = Half life in pH 1 solution; format: physicochemical
[14] = biological target: T4, Methylated-DNA--protein-cysteine methyltransferase (Homo sapiens, UniProt P16455); assay: Inhibition of recombinant human N-terminal His-tagged MGMT (1 to 207 residues) expressed in Escherichia coli using O-6-benzylguanine as substrate after 30 mins by LC-MS analysis; conditions: 0.5 h
T4 sequence (P16455 whole entry): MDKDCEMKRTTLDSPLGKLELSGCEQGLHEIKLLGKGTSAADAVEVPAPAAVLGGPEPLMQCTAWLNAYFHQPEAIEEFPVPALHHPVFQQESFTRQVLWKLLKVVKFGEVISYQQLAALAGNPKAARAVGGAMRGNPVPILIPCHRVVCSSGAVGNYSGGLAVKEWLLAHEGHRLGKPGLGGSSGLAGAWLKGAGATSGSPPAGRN

Nc1cc(OCc2cc(-c3cccc(F)c3)ccc2Cl)c2nn[nH]c2n1
IC50 (Myeloperoxidase [1]): 24 nM
IC50 (Cytochrome P450 3A4): 60 nM

Nc1cc(OCc2ncc(-c3ccccc3)o2)c2nn[nH]c2n1
IC50 (Myeloperoxidase [1]): 290 nM

Nc1cc(OCc2cccc(-c3ccccc3F)c2)c2nn[nH]c2n1
IC50 (Myeloperoxidase [1]): 160 nM

Nc1cc(SCc2ccccc2F)c2nn[nH]c2n1
IC50 (Myeloperoxidase [2]): 6.8 nM
IC50 (Myeloperoxidase [1]): 8.7 nM
AUC at 8 h [3]: 18 µM·h
IC50 (Eosinophil peroxidase): 22 nM
IC50 (Thyroid peroxidase): 4000 nM
IC50 (Lactoperoxidase): > 8000 nM
fraction unbound [4]: 0.02
fraction unbound [5]: 0.192
Cmax [6]: 17 µM
inhibition (Mus musculus [7]): Dose-dependent effect
inhibition (Mus musculus [8]): Active
inhibition in vivo at 10 mg/kg (Mus musculus [9]): 50%
inhibition in vivo at 30 mg/kg (Mus musculus [10]): 74%
concentration [11]: 21 µM
concentration [12]: 70 µM

Cc1c(COc2cc(N)nc3[nH]nnc23)cccc1-c1ccn(C)n1
IC50 (Myeloperoxidase [1]): 26 nM
IC50 (Cytochrome P450 3A4): 1500 nM

Nc1cc(OCc2ccccc2Cl)c2nn[nH]c2n1
IC50 (Myeloperoxidase [1]): 26 nM

Nc1cc(SCc2c(Cl)cccc2Cl)c2nn[nH]c2n1
IC50 (Myeloperoxidase [1]): 4.6 nM

Cn1cc(-c2cccc(COc3cc(N)nc4[nH]nnc34)c2)cn1
IC50 (Myeloperoxidase [1]): 78 nM

CS(=O)(=O)c1ccccc1COc1cc(N)nc2[nH]nnc12
IC50 (Myeloperoxidase [1]): 720 nM

Cc1nn(-c2ccccc2)nc1COc1cc(N)nc2[nH]nnc12
IC50 (Myeloperoxidase [1]): 27 nM
IC50 (Cytochrome P450 3A4): 370 nM

Nc1cc(OCc2cccc(-c3cccc(F)c3)c2)c2nn[nH]c2n1
IC50 (Myeloperoxidase [1]): 21 nM

Nc1cc(OCc2ccc(Cl)cc2)c2nn[nH]c2n1
IC50 (Myeloperoxidase [1]): 26 nM

Nc1nc(OCc2ccccc2)c2[nH]nnc2n1
IC50 (Myeloperoxidase [2]): 110 to 190 nM
half-life [13]: 2.8 h
AUC at 8 h [3]: 22 µM·h
inhibition (INH) [14]: Active
IC50 (Eosinophil peroxidase): 17 nM
IC50 (Thyroid peroxidase): 42000 nM
IC50 (Lactoperoxidase): > 100000 nM
fraction unbound [4]: 0.006
fraction unbound [5]: 0.127
Cmax [6]: 31 µM

Cn1ccc(-c2cccc(COc3cc(N)nc4[nH]nnc34)c2)n1
IC50 (Myeloperoxidase [1]): 21 nM

Cc1c(COc2cc(N)nc3[nH]nnc23)cccc1-c1cccc(F)c1
IC50 (Myeloperoxidase [1]): 23 nM

Nc1cc(OCc2ccccc2F)c2nn[nH]c2n1
IC50 (Myeloperoxidase [1]): 30 nM

Nc1cc(OCc2nn(-c3ccccc3)nc2C(F)F)c2nn[nH]c2n1
IC50 (Myeloperoxidase [1]): 12 nM

Nc1cc(OCc2cccc(Cl)c2)c2nn[nH]c2n1
IC50 (Myeloperoxidase [1]): 21 nM

Nc1cc(SCc2nn(-c3ccccc3)nc2C(F)F)c2nn[nH]c2n1
IC50 (Myeloperoxidase [1]): 8.5 nM

Nc1cc(OCc2cn(-c3ccccc3)nn2)c2nn[nH]c2n1
IC50 (Myeloperoxidase [1]): 400 nM

Nc1cc(OCc2ccccc2-n2cccn2)c2nn[nH]c2n1
IC50 (Myeloperoxidase [1]): 26 nM

Nc1cc(OCc2ccccc2)c2nn[nH]c2n1
IC50 (Myeloperoxidase [2]): 50 nM
IC50 (Myeloperoxidase [1]): 36 nM
half-life [13]: > 100 h
AUC at 8 h [3]: 11 µM·h
inhibition (INH) [14]: Active

Nc1cc(OCc2c(Cl)cccc2Cl)c2nn[nH]c2n1
IC50 (Myeloperoxidase [1]): 6.7 nM

Nc1cc(OCc2nn(-c3ccccc3)nc2CO)c2nn[nH]c2n1
IC50 (Myeloperoxidase [1]): 250 nM
